Laboratory results as given in ChEMBL document CHEMBL5058577, “EUbOPEN Chemogenomics Library 2 (Multiplex)” (2022).

Tested on: HEK-293T
Test: Multiplex assay against HEK293T
Assay type: toxicity, cell-based
Conditions: human
In short: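 On a CQ1 microscope at 37°C and 5% CO2, live cells were imaged after compound addition. They had been stained at seeding with Hoechst33342, BioTracker Green Microtubule Cytoskeleton Dye, MitoTracker Red and Annexin V Alexa Fluor 680. CellPathfinder machine-learning gating assigned cells to Hoechst high-intensity objects or normal cells, normal cells to healthy, pyknosed or fragmented nuclei, and pyknosed cells to mitotic or apoptotic. Tubulin, mitochondrial-mass and membrane-permeability phenotypes are per cents of healthy-nucleus cells.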

[1] = 12 h, 1 µM, compound concentration 1 uM, replicate 1
[2] = 12 h, 1 µM, compound concentration 1 uM, replicate 2
[3] = 12 h, 10 µM, compound concentration 10 uM, replicate 1
[4] = 12 h, 10 µM, compound concentration 10 uM, replicate 2
[5] = 24 h, 1 µM, compound concentration 1 uM, replicate 1
[6] = 24 h, 1 µM, compound concentration 1 uM, replicate 2
[7] = 24 h, 10 µM, compound concentration 10 uM, replicate 1
[8] = 24 h, 10 µM, compound concentration 10 uM, replicate 2
[9] = 48 h, 1 µM, compound concentration 1 uM, replicate 1
[10] = 48 h, 1 µM, compound concentration 1 uM, replicate 2
[11] = 48 h, 10 µM, compound concentration 10 uM, replicate 1
[12] = 48 h, 10 µM, compound concentration 10 uM, replicate 2

In the case of `CC(C)C[C@H](CO)Nc1nc(S[C@@H](C)c2ccccc2)nc2nc(N)sc12` [AZD-8797], the “Population Apoptotic (%)” value [1] is reported as 39%, the “Population Fragmented Nuclei (%)” value [1] is reported as 2% and the “Population Healthy Nuclei (%)” value [1] is reported as 81%. For the same molecule, the “Population Hoechst High Intensity Objects (%)” value [1] was 4%, the “Population Membrane Permeable-Phenotype (%)” value [1] was 0% and the “Population Mitochondria Different-Phenotype (%)” value [1] was 44%. For the same molecule, the “Population Mitotic Cells (%)” value [1] was 60%, the “Population Normal (%)” value [1] was 95% and the “Population Pyknosed Nuclei (%)” value [1] was 15%. The “Population Tubulin-Different-Phenotype (%)” value [1] was 27%, the “Total Cell Count” value [1] was 326 and the “Population Apoptotic (%)” value [2] was 46%. For the same molecule, the “Population Fragmented Nuclei (%)” value [2] was 8%, the “Population Healthy Nuclei (%)” value [2] was 72% and the “Population Hoechst High Intensity Objects (%)” value [2] was 7%. For the same molecule, the “Population Mitochondria Different-Phenotype (%)” value [2] was 57%, the “Population Mitotic Cells (%)” value [2] was 53% and the “Population Normal (%)” value [2] was 92%. The “Population Pyknosed Nuclei (%)” value [2] was 18%, the “Population Tubulin-Different-Phenotype (%)” value [2] was 22% and the “Total Cell Count” value [2] was 356. For the same molecule, the “Population Apoptotic (%)” value [3] was 65%, the “Population Fragmented Nuclei (%)” value [3] was 9% and the “Population Healthy Nuclei (%)” value [3] was 71%. For the same molecule, the “Population Hoechst High Intensity Objects (%)” value [3] was 10%, the “Population Membrane Permeable-Phenotype (%)” value [3] was 0% and the “Population Mitochondria Different-Phenotype (%)” value [3] was 70%. For the same molecule, the “Population Mitotic Cells (%)” value [3] was 34%, the “Population Normal (%)” value [3] was 89% and the “Population Pyknosed Nuclei (%)” value [3] was 18%. The “Population Tubulin-Different-Phenotype (%)” value [3] was 56%, the “Total Cell Count” value [3] was 279 and the “Population Apoptotic (%)” value [4] was 67%. For the same molecule, the “Population Fragmented Nuclei (%)” value [4] was 6%, the “Population Healthy Nuclei (%)” value [4] was 75% and the “Population Mitochondria Different-Phenotype (%)” value [4] was 75%. The “Population Mitotic Cells (%)” value [4] was 32%, the “Population Tubulin-Different-Phenotype (%)” value [4] was 39% and the “Total Cell Count” value [4] was 345. For the same molecule, the “Population Apoptotic (%)” value [5] was 37%, the “Population Fragmented Nuclei (%)” value [5] was 7% and the “Population Healthy Nuclei (%)” value [5] was 76%. For the same molecule, the “Population Hoechst High Intensity Objects (%)” value [5] was 3%, the “Population Membrane Permeable-Phenotype (%)” value [5] was 0% and the “Population Mitochondria Different-Phenotype (%)” value [5] was 25%. The “Population Mitotic Cells (%)” value [5] was 62%, the “Population Normal (%)” value [5] was 97% and the “Population Pyknosed Nuclei (%)” value [5] was 15%. For the same molecule, the “Population Tubulin-Different-Phenotype (%)” value [5] was 16%, the “Total Cell Count” value [5] was 400 and the “Population Apoptotic (%)” value [6] was 45%. For the same molecule, the “Population Healthy Nuclei (%)” value [6] was 81%, the “Population Hoechst High Intensity Objects (%)” value [6] was 5% and the “Population Mitochondria Different-Phenotype (%)” value [6] was 42%. For the same molecule, the “Population Mitotic Cells (%)” value [6] was 54%, the “Population Normal (%)” value [6] was 94% and the “Population Pyknosed Nuclei (%)” value [6] was 11%. The “Population Tubulin-Different-Phenotype (%)” value [6] was 14%, the “Total Cell Count” value [6] was 421 and the “Population Apoptotic (%)” value [7] was 54%. For the same molecule, the “Population Fragmented Nuclei (%)” value [7] was 8%, the “Population Healthy Nuclei (%)” value [7] was 73% and the “Population Hoechst High Intensity Objects (%)” value [7] was 9%. For the same molecule, the “Population Membrane Permeable-Phenotype (%)” value [7] was 0%, the “Population Mitochondria Different-Phenotype (%)” value [7] was 64% and the “Population Mitotic Cells (%)” value [7] was 45%. The “Population Normal (%)” value [7] was 90%, the “Population Pyknosed Nuclei (%)” value [7] was 17% and the “Population Tubulin-Different-Phenotype (%)” value [7] was 39%. The “Total Cell Count” value [7] was 346, the “Population Apoptotic (%)” value [8] was 51% and the “Population Fragmented Nuclei (%)” value [8] was 9%. The “Population Healthy Nuclei (%)” value [8] was 77%, the “Population Hoechst High Intensity Objects (%)” value [8] was 8% and the “Population Mitochondria Different-Phenotype (%)” value [8] was 71%. For the same molecule, the “Population Mitotic Cells (%)” value [8] was 48%, the “Population Normal (%)” value [8] was 91% and the “Population Pyknosed Nuclei (%)” value [8] was 12%. For the same molecule, the “Population Tubulin-Different-Phenotype (%)” value [8] was 36%, the “Total Cell Count” value [8] was 393 and the “Population Apoptotic (%)” value [9] was 43%. The “Population Fragmented Nuclei (%)” value [9] was 15%, the “Population Healthy Nuclei (%)” value [9] was 78% and the “Population Hoechst High Intensity Objects (%)” value [9] was 1%. The “Population Membrane Permeable-Phenotype (%)” value [9] was 0%, the “Population Mitochondria Different-Phenotype (%)” value [9] was 16% and the “Population Mitotic Cells (%)” value [9] was 56%. For the same molecule, the “Population Normal (%)” value [9] was 98%, the “Population Pyknosed Nuclei (%)” value [9] was 6% and the “Population Tubulin-Different-Phenotype (%)” value [9] was 10%. The “Total Cell Count” value [9] was 663, the “Population Apoptotic (%)” value [10] was 24% and the “Population Fragmented Nuclei (%)” value [10] was 12%. The “Population Healthy Nuclei (%)” value [10] was 79%, the “Population Hoechst High Intensity Objects (%)” value [10] was 3% and the “Population Membrane Permeable-Phenotype (%)” value [10] was 1%. The “Population Mitochondria Different-Phenotype (%)” value [10] was 24%, the “Population Mitotic Cells (%)” value [10] was 75% and the “Population Normal (%)” value [10] was 96%. The “Population Pyknosed Nuclei (%)” value [10] was 8%, the “Population Tubulin-Different-Phenotype (%)” value [10] was 13% and the “Total Cell Count” value [10] was 681. The “Population Apoptotic (%)” value [11] was 60%, the “Population Fragmented Nuclei (%)” value [11] was 16% and the “Population Healthy Nuclei (%)” value [11] was 72%. The “Population Hoechst High Intensity Objects (%)” value [11] was 7%, the “Population Membrane Permeable-Phenotype (%)” value [11] was 0% and the “Population Mitochondria Different-Phenotype (%)” value [11] was 57%. For the same molecule, the “Population Mitotic Cells (%)” value [11] was 39%, the “Population Normal (%)” value [11] was 92% and the “Population Pyknosed Nuclei (%)” value [11] was 11%. For the same molecule, the “Population Tubulin-Different-Phenotype (%)” value [11] was 28%, the “Total Cell Count” value [11] was 416 and the “Population Apoptotic (%)” value [12] was 52%. For the same molecule, the “Population Fragmented Nuclei (%)” value [12] was 15%, the “Population Healthy Nuclei (%)” value [12] was 75% and the “Population Hoechst High Intensity Objects (%)” value [12] was 6%. The “Population Mitochondria Different-Phenotype (%)” value [12] was 52%, the “Population Mitotic Cells (%)” value [12] was 47% and the “Population Normal (%)” value [12] was 93%. For the same molecule, the “Population Pyknosed Nuclei (%)” value [12] was 8%, the “Population Tubulin-Different-Phenotype (%)” value [12] was 21% and the “Total Cell Count” value [12] was 530.
